In general, MIC refers to the smallest concentration in the dilution series that meets the test's criterion for growth inhibition.

Holding throughout (format): functional
The subject of one assay is Rhizopus arrhizus. Description: Antifungal activity against Rhizopus oryzae ATCC 10329by M38-A guideline based method. In a few lines:
(§1)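 Broth microdilution per CLSI (M38-A for filamentous fungi, M27-A3 for yeasts), in MOPS-buffered RPMI-1640 medium. Itraconazole served as the reference antifungal. The MIC was read as the endpoint and expressed in µg/mL.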

For assay [1], the system named is Cutaneotrichosporon cutaneum. The assay is described as follows: Antifungal activity against Trichosporon cutaneum ATCC 28592 by M38-A guideline based method. In a few lines:
as §1

A further assay relates to Candida parapsilosis. The assay is described as follows: Antifungal activity against Candida parapsilosis ATCC 22019 by M27-A3 guideline based method. The settings on record: Lodderomyces parapsilosis. In short, it runs like this: as §1
Another assay deals with Cyberlindnera jadinii. Description: Antifungal activity against Candida utilis ATCC 9226 by M27-A3 guideline based method. The conditions noted are these: Williopsis jadinii. In a few lines:
as §1

The subject of another assay is Candida tropicalis. The assay is described as follows: Antifungal activity against Candida tropicalis ATCC 13803 by M27-A3 guideline based method. In a few lines: as §1
In another assay the test system is Pichia kudriavzevii. Description: Antifungal activity against Candida krusei ATCC 14243 by M27-A3 guideline based method. In a few lines: as §1
For another assay, the system named is Candida albicans. Description: Antifungal activity against Candida albicans ATCC 10231 by M27-A3 guideline based method. In a few lines: as §1
The next assay has as its system Aspergillus fumigatus. The assay is described as follows: Antifungal activity against Aspergillus fumigatus ATCC 16907 by M38-A guideline based method. In a few lines: as §1
The subject of the next assay is Nakaseomyces glabratus. The assay is described as follows: Antifungal activity against Candida glabrata ATCC 34138 by M27-A3 guideline based method. In a few lines:
as §1

The subject of a further assay is Mucor hiemalis. The assay is described as follows: Antifungal activity against Mucor hiemalis ATCC 8690 by M38-A guideline based method. In a few lines:
as §1

In brackets after ≈: the same amount, converted by molar mass.

For `Cc1ccc(S(=O)(=O)c2nnn(CCn3c(-c4ccccc4)c(-c4ccccc4)oc3=O)c2-c2ccc(Cl)s2)cc1`, the minimal inhibitory concentration (MIC) was determined as 16 µg/mL (≈ 26.5 µM) in the assay with Rhizopus arrhizus; 8 µg/mL (≈ 13.3 µM) in assay [1]; 4 µg/mL (≈ 6.63 µM) against Candida parapsilosis; 8 µg/mL (≈ 13.3 µM) with Cyberlindnera jadinii; 8 µg/mL (≈ 13.3 µM) with Candida tropicalis; 2 µg/mL (≈ 3.32 µM) in the assay with Pichia kudriavzevii. The minimum inhibitory concentration (MIC) against Candida albicans stood at 8 µg/mL (≈ 13.3 µM); in the assay on Aspergillus fumigatus it was 16 µg/mL (≈ 26.5 µM); in the assay on Nakaseomyces glabratus, 2 µg/mL (≈ 3.32 µM); in the assay with Mucor hiemalis it was 16 µg/mL (≈ 26.5 µM).
Regarding `CCC(C)n1ncn(-c2ccc(N3CCN(c4ccc(OCC5COC(Cn6cncn6)(c6ccc(Cl)cc6Cl)O5)cc4)CC3)cc2)c1=O` (stereo not given) [ITRACONAZOLE], the MIC in the assay on Rhizopus arrhizus worked out at 1 µg/mL (≈ 1.42 µM); in assay [1] it was 8 µg/mL (≈ 11.3 µM); against Candida parapsilosis, 0.06 µg/mL (≈ 0.085 µM); with Cyberlindnera jadinii, 0.25 µg/mL (≈ 0.354 µM); with Candida tropicalis, 0.06 µg/mL (≈ 0.085 µM); against Pichia kudriavzevii, 0.25 µg/mL (≈ 0.354 µM). In addition, the MIC is 0.03 µg/mL (≈ 0.0425 µM) in the assay with Candida albicans, 1 µg/mL (≈ 1.42 µM) in the assay on Aspergillus fumigatus, 1 µg/mL (≈ 1.42 µM) against Nakaseomyces glabratus and 4 µg/mL (≈ 5.67 µM) in the assay on Mucor hiemalis.
`O=C(c1ccccc1)c1nnn(CCn2c(-c3ccccc3)c(-c3ccccc3)oc2=O)c1-c1ccccc1`: the MIC against Rhizopus arrhizus was found to be 16 µg/mL (≈ 31.2 µM); in assay [1], 8 µg/mL (≈ 15.6 µM); with Candida parapsilosis, 8 µg/mL (≈ 15.6 µM); in the assay on Cyberlindnera jadinii, 8 µg/mL (≈ 15.6 µM); in the assay with Candida tropicalis it was 8 µg/mL (≈ 15.6 µM); in the assay with Pichia kudriavzevii, 8 µg/mL (≈ 15.6 µM). Moreover, the MIC was determined as 8 µg/mL (≈ 15.6 µM) in the assay with Candida albicans, 16 µg/mL (≈ 31.2 µM) against Aspergillus fumigatus, 2 µg/mL (≈ 3.9 µM) in the assay with Nakaseomyces glabratus and 16 µg/mL (≈ 31.2 µM) in the assay on Mucor hiemalis.
For the compound `Cc1ccc(S(=O)(=O)c2nnn(CCn3c(-c4ccccc4)c(-c4ccccc4)oc3=O)c2-c2ccccc2)cc1`, the MIC stood at 16 µg/mL (≈ 28.4 µM) with Rhizopus arrhizus; 8 µg/mL (≈ 14.2 µM) in assay [1]; 8 µg/mL (≈ 14.2 µM) with Candida parapsilosis; 8 µg/mL (≈ 14.2 µM) in the assay with Cyberlindnera jadinii; 8 µg/mL (≈ 14.2 µM) in the assay on Candida tropicalis; 0.5 µg/mL (≈ 0.889 µM) against Pichia kudriavzevii. The MIC against Candida albicans is 8 µg/mL (≈ 14.2 µM); with Aspergillus fumigatus it was 2 µg/mL (≈ 3.55 µM); in the assay with Nakaseomyces glabratus, 1 µg/mL (≈ 1.78 µM); in the assay on Mucor hiemalis, 4 µg/mL (≈ 7.11 µM).
`CC(=O)c1nnn(CCn2c(-c3ccccc3)c(-c3ccccc3)oc2=O)c1C`: the MIC against Rhizopus arrhizus worked out at 8 µg/mL (≈ 20.6 µM); in [1], 8 µg/mL (≈ 20.6 µM); with Candida parapsilosis, 4 µg/mL (≈ 10.3 µM); against Cyberlindnera jadinii, 8 µg/mL (≈ 20.6 µM); against Candida tropicalis it was 8 µg/mL (≈ 20.6 µM); against Pichia kudriavzevii, 8 µg/mL (≈ 20.6 µM). Further, the minimum inhibitory concentration (MIC) is 8 µg/mL (≈ 20.6 µM) against Candida albicans, 16 µg/mL (≈ 41.2 µM) in the assay with Aspergillus fumigatus, 2 µg/mL (≈ 5.15 µM) in the assay on Nakaseomyces glabratus and 16 µg/mL (≈ 41.2 µM) in the assay on Mucor hiemalis.
`Cc1ccc(-c2c(S(=O)(=O)c3ccc(C)cc3)nnn2CCn2c(-c3ccccc3)c(-c3ccccc3)oc2=O)cc1`: the MIC was found to be 16 µg/mL (≈ 27.7 µM) against Rhizopus arrhizus; 8 µg/mL (≈ 13.9 µM) in [1]; 0.25 µg/mL (≈ 0.434 µM) against Candida parapsilosis; 4 µg/mL (≈ 6.94 µM) in the assay on Cyberlindnera jadinii; 8 µg/mL (≈ 13.9 µM) in the assay on Candida tropicalis; 8 µg/mL (≈ 13.9 µM) against Pichia kudriavzevii. Moreover, the MIC in the assay on Candida albicans came to 1 µg/mL (≈ 1.73 µM); against Aspergillus fumigatus, 8 µg/mL (≈ 13.9 µM); in the assay with Nakaseomyces glabratus it was 2 µg/mL (≈ 3.47 µM); in the assay on Mucor hiemalis, 16 µg/mL (≈ 27.7 µM).
Turning to `Cc1ccc(S(=O)(=O)c2nnn(CCn3c(-c4ccccc4)c(-c4ccccc4)oc3=O)c2-c2cccs2)cc1`, the MIC was 16 µg/mL (≈ 28.1 µM) against Rhizopus arrhizus; 8 µg/mL (≈ 14.1 µM) in assay [1]; 8 µg/mL (≈ 14.1 µM) against Candida parapsilosis; 8 µg/mL (≈ 14.1 µM) with Cyberlindnera jadinii; 8 µg/mL (≈ 14.1 µM) against Candida tropicalis; 8 µg/mL (≈ 14.1 µM) in the assay on Pichia kudriavzevii. The MIC in the assay on Candida albicans worked out at 8 µg/mL (≈ 14.1 µM); in the assay with Aspergillus fumigatus, 8 µg/mL (≈ 14.1 µM); against Nakaseomyces glabratus it was 1 µg/mL (≈ 1.76 µM); in the assay with Mucor hiemalis, 16 µg/mL (≈ 28.1 µM).
As for `Cc1ccc(S(=O)(=O)c2nnn(CCn3c(-c4ccccc4)c(-c4ccccc4)oc3=O)c2-c2cccc([N+](=O)[O-])c2)cc1`, the MIC against Rhizopus arrhizus is 16 µg/mL (≈ 26.3 µM); in assay [1], 2 µg/mL (≈ 3.29 µM); in the assay with Candida parapsilosis, 0.5 µg/mL (≈ 0.823 µM); against Cyberlindnera jadinii it was 8 µg/mL (≈ 13.2 µM); in the assay on Candida tropicalis, 8 µg/mL (≈ 13.2 µM); against Pichia kudriavzevii, 8 µg/mL (≈ 13.2 µM). The MIC against Candida albicans came out at 8 µg/mL (≈ 13.2 µM); with Aspergillus fumigatus it was 16 µg/mL (≈ 26.3 µM); against Nakaseomyces glabratus, 0.12 µg/mL (≈ 0.197 µM); in the assay with Mucor hiemalis, 16 µg/mL (≈ 26.3 µM).
As for `N#Cc1nnn(CCn2c(-c3ccccc3)c(-c3ccccc3)oc2=O)c1-c1ccccc1`, the minimal inhibitory concentration (MIC) amounted to 16 µg/mL (≈ 36.9 µM) in the assay on Rhizopus arrhizus; 8 µg/mL (≈ 18.5 µM) in assay [1]; 8 µg/mL (≈ 18.5 µM) in the assay on Candida parapsilosis; 8 µg/mL (≈ 18.5 µM) against Cyberlindnera jadinii; 8 µg/mL (≈ 18.5 µM) in the assay with Candida tropicalis; 0.5 µg/mL (≈ 1.15 µM) against Pichia kudriavzevii. In addition, the minimal inhibitory concentration (MIC) with Candida albicans came out at 8 µg/mL (≈ 18.5 µM); against Aspergillus fumigatus, 16 µg/mL (≈ 36.9 µM); against Nakaseomyces glabratus, 0.12 µg/mL (≈ 0.277 µM); in the assay with Mucor hiemalis, 2 µg/mL (≈ 4.61 µM).
Take `Cc1ccc(S(=O)(=O)c2nnn(CCn3c(-c4ccccc4)c(-c4ccccc4)oc3=O)c2-c2ccc(Cl)cc2)cc1`: the MIC with Rhizopus arrhizus was 16 µg/mL (≈ 26.8 µM); in assay [1], 8 µg/mL (≈ 13.4 µM); in the assay on Candida parapsilosis, 8 µg/mL (≈ 13.4 µM); against Cyberlindnera jadinii, 8 µg/mL (≈ 13.4 µM); against Candida tropicalis it was 8 µg/mL (≈ 13.4 µM); in the assay on Pichia kudriavzevii it was 8 µg/mL (≈ 13.4 µM). Besides, the minimum inhibitory concentration (MIC) came to 8 µg/mL (≈ 13.4 µM) in the assay on Candida albicans, 4 µg/mL (≈ 6.7 µM) in the assay on Aspergillus fumigatus, 4 µg/mL (≈ 6.7 µM) in the assay with Nakaseomyces glabratus and 16 µg/mL (≈ 26.8 µM) in the assay with Mucor hiemalis.
For the compound `Cc1ccc(S(=O)(=O)c2nnn(CCn3c(-c4ccccc4)c(-c4ccccc4)oc3=O)c2-c2ccc([N+](=O)[O-])cc2)cc1`, the MIC against Rhizopus arrhizus is 16 µg/mL (≈ 26.3 µM); in assay [1], 8 µg/mL (≈ 13.2 µM); in the assay on Candida parapsilosis, 8 µg/mL (≈ 13.2 µM); with Cyberlindnera jadinii it was 4 µg/mL (≈ 6.58 µM); in the assay on Candida tropicalis, 8 µg/mL (≈ 13.2 µM); against Pichia kudriavzevii, 0.25 µg/mL (≈ 0.411 µM). Also, the MIC with Candida albicans was found to be 4 µg/mL (≈ 6.58 µM); against Aspergillus fumigatus it was 2 µg/mL (≈ 3.29 µM); against Nakaseomyces glabratus, 4 µg/mL (≈ 6.58 µM); against Mucor hiemalis, 16 µg/mL (≈ 26.3 µM).

The values above are taken from ChEMBL document CHEMBL4257460, “Synthesis and antifungal activity of novel oxazolidin-2-one-linked 1,2,3-triazole derivatives” (2017).
